Test results: ChEMBL document CHEMBL3774372, “Design, physico-chemical properties and biological evaluation of some new N-[(phenoxy)alkyl]- and N-{2-[2-(phenoxy)ethoxy]ethyl}aminoalkanols as anticonvulsant agents” (Bioorg Med Chem, 2016)
Calls of active or inactive are those of the source. The rule behind the calls is not given here.

Key:
[1] = biological target: Beta-1 adrenergic receptor (Homo sapiens) (UniProt P08588); experiment: Displacement of [3H](-)CGP12177 from human recombinant Beta-1 adrenergic receptor expressed in HEK293 cells at 10^-5 M; assay type: cell-based
Procedure, shortened: (§1)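 Radioligand binding screen run at a single test concentration of 10^-5 M. Each target used its stated receptor source (human recombinant CHO or HEK-293 cells, endogenous cell lines, or rat tissue membranes) with the listed radioligand.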

[2] = biological target: 5-hydroxytryptamine receptor 7 (Homo sapiens) (UniProt P34969); experiment: Displacement of [3H]LSD from human recombinant 5-HT7 receptor expressed in CHO cells at 10^-5 M; assay type: cell-based; procedure, shortened: as §1
[3] = biological target: D(1A) dopamine receptor (Homo sapiens) (UniProt P21728); experiment: Displacement of [3H]SCH23390 from human recombinant Dopamine D1 receptor expressed in CHO cells at 10^-5 M; assay type: cell-based
Procedure, shortened: (§2)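 Radioligand displacement screen with the test agent at a single 10^-5 M concentration; receptor source and radioligand per target as tabulated (recombinant human cell lines or rat cerebral cortex/urinary bladder).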

[4] = biological target: D(2) dopamine receptor (Homo sapiens) (UniProt P14416); experiment: Displacement of [3H]methylspiperone from human recombinant Dopamine D2S receptor expressed in HEK293 cells at 10^-5 M; assay type: cell-based; procedure, shortened: as §2
[5] = biological target: Neuromedin-K receptor (Homo sapiens) (UniProt P29371); experiment: Displacement of [3H]SR142801 from human recombinant NK3 receptor expressed in CHO cells at 10^-5 M; assay type: cell-based; procedure, shortened: as §2
[6] = biological target: Melatonin receptor type 1A (Homo sapiens) (UniProt P48039); experiment: Displacement of [125I]2-iodomelatonin from human recombinant ML1A receptor expressed in CHO cells at 10^-5 M; assay type: cell-based; procedure, shortened: as §1
[7] = biological target: Prostacyclin receptor (Homo sapiens) (UniProt P43119); experiment: Displacement of [3H]iloprost from human recombinant Prostanoid IP receptor expressed in HEK293 cells at 10^-5 M; assay type: cell-based; procedure, shortened: as §2
Rattus norvegicus = experiment: Anticonvulsant activity in rat assessed as protection against maximal electric shock-induced seizures at 30 mg/kg, po measured after 1 hr; assay type: functional, organism-based
Procedure, shortened: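 Rats dosed ip or orally as 0.5% methylcellulose suspension; maximal electroshock at listed time. Protection = abolition of hindlimb tonic extension; 4 rats per group, scored protected/tested.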

[8] = Ratio of drug level in brain to plasma in CD1 mouse at 12.92 mg/kg, ip administered as single dose measured after 240 mins by LC/ESI-MS/MS analysis; assay type: ADME, organism-based; details: brain and plasma, read-out: BPR
Mus musculus [9] = experiment: Neurotoxicity in mouse at 300 mg/kg, ip after 0.5 hrs by rotarod test; assay type: toxicity, organism-based; details: in vivo
Procedure, shortened: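 Mice were dosed ip with compound suspended in 0.5% methylcellulose. Rotarod: a 1 in. knurled rod turning at 6 rpm. Neurotoxicity was scored as failure to stay on the rod for at least 1 min in each of three trials. Results are given as the number of animals affected out of the number tested.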

Mus musculus [10] = experiment: AUC (0 to infinity) in CD1 mouse plasma at 1 mg/kg, iv measured up to 240 mins by LC/ESI-MS/MS analysis; assay type: ADME, organism-based; design: dose 1 mg/kg, time infinity, route intravenous; details: in vivo, 4 h
[11] = Absolute bioavailability in CD1 mouse plasma at 12.92 mg/kg, ip measured up to 240 mins by LC/ESI-MS/MS analysis; assay type: ADME, organism-based
[12] = Ratio of drug level in brain to plasma in CD1 mouse at 12.92 mg/kg, ip administered as single dose measured after 5 mins by LC/ESI-MS/MS analysis; assay type: ADME, organism-based; details: brain and plasma, read-out: BPR
[13] = Half life in CD1 mouse plasma at 1 mg/kg, iv measured up to 240 mins by LC/ESI-MS/MS analysis; assay type: ADME, organism-based
Procedure, shortened: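 Male CD1 mice, fasted overnight, were dosed iv at 1 mg/kg. Under ketamine/xylazine, blood was collected at 0, 5, 15, 30, 60, 120 and 240 min, one sample per animal, four mice per time point. Plasma concentrations were measured by LC/ESI-MS/MS. Terminal t1/2 was taken as 0.693/kz, with kz from log-linear regression, using non-compartmental analysis.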

Vibrio harveyi = experiment: Mutagenicity in Vibrio harveyi BB7XM assessed as number of colonies after 48 hrs (reference value: 14 no_unit); assay type: ADME, organism-based; details: in vivo
Procedure, shortened: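 Vibrio harveyi mutagenicity test: test compound was added to exponentially growing cultures (A600 = 0.1, 30 °C) and grown to OD600 0.3–0.4. Then 5 × 10^6 cells were plated on BOSS agar with neomycin (final 100 µg/mL) and incubated 48 h at 30 °C. Neomycin-resistant colonies were counted. Triplicate; controls were water, DMSO and NQNO 40 ng/mL.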

[14] = MRT in CD1 mouse plasma at 12.92 mg/kg, ip measured up to 240 mins by LC/ESI-MS/MS analysis; assay type: ADME, organism-based
[15] = Ratio of drug level in brain to plasma in CD1 mouse at 12.92 mg/kg, ip administered as single dose measured after 30 mins by LC/ESI-MS/MS analysis; assay type: ADME, organism-based; details: brain and plasma, read-out: BPR
[16] = Ratio of drug level in brain to plasma in CD1 mouse at 1 mg/kg, iv administered as single dose measured after 60 mins by LC/ESI-MS/MS analysis; assay type: ADME, organism-based; details: brain and plasma, read-out: BPR
[17] = Absolute bioavailability in CD1 mouse plasma at 12.92 mg/kg, ig measured up to 240 mins by LC/ESI-MS/MS analysis; assay type: ADME, organism-based; details: po
Mus musculus [18] = experiment: Anticonvulsant activity in ip dosed mouse assessed as protection against subcutaneous pentylenetetrazol-induced seizures measured after […]; assay type: functional
[19] = Tmax in CD1 mouse brain at 12.92 mg/kg, ip measured up to 240 mins by LC/ESI-MS/MS analysis; assay type: ADME, organism-based
[20] = Ratio of drug level in brain to plasma in CD1 mouse at 12.92 mg/kg, ig administered as single dose measured after 30 mins by LC/ESI-MS/MS analysis; assay type: ADME, organism-based; details: brain and plasma, po, read-out: BPR
Mus musculus [21] = experiment: Initial plasma concentration in CD1 mouse at 1 mg/kg, iv measured up to 240 mins by LC/ESI-MS/MS; assay type: ADME, organism-based; details: in vivo, 4 h
Mus musculus [22] = experiment: Half life in CD1 mouse plasma at 12.92 mg/kg, ig measured up to 240 mins by LC/ESI-MS/MS analysis; assay type: ADME, organism-based; details: in vivo, po, 4 h
[23] = Ratio of drug level in brain to plasma in CD1 mouse at 12.92 mg/kg, ig administered as single dose measured after 15 mins by LC/ESI-MS/MS analysis; assay type: ADME, organism-based; details: brain and plasma, po, read-out: BPR
[24] = biological target: Neurotensin receptor type 1 (Homo sapiens) (UniProt P30989); experiment: Displacement of [125I]Tyr3-neurotensin from human recombinant NT1 receptor expressed in CHO cells at 10^-5 M; assay type: cell-based; procedure, shortened: as §1
Mus musculus [25] = experiment: Anticonvulsant activity in mouse assessed as protection against 6 Hz psychomotor seizure at 50 mg/kg, ip after 2 hrs; assay type: functional, organism-based
Procedure, shortened: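 Suspension in 0.5% methylcellulose given ip to mice; corneal stimulation with 0.2 ms monopolar rectangular pulses at 6 Hz for 3 s from a constant current device, mice restrained then released to observation cage. Protected if normal exploratory behaviour resumed within 10 s of stimulation. Scored as protected/tested, 4 mice per group.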

[26] = biological target: Neuropeptide Y receptor type 2 (Homo sapiens) (UniProt P49146); experiment: Displacement of [125I]peptide YY from neuropeptide Y2 receptor in human KAN-TS cells at 10^-5 M; assay type: cell-based; procedure, shortened: as §1
Chain of Neuropeptide Y receptor type 2 (Homo sapiens) (P49146 whole entry): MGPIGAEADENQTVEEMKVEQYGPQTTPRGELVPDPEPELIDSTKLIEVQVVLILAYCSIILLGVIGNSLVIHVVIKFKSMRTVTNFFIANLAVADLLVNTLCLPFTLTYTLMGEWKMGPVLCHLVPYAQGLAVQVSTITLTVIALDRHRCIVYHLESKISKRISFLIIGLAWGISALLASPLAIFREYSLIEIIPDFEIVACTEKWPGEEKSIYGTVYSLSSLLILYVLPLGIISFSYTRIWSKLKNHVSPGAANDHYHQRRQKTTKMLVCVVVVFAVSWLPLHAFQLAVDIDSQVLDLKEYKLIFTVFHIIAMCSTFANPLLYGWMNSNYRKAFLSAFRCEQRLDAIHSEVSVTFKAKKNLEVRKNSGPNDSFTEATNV

Chain of Beta-1 adrenergic receptor (Homo sapiens) (P08588 whole entry, looked up): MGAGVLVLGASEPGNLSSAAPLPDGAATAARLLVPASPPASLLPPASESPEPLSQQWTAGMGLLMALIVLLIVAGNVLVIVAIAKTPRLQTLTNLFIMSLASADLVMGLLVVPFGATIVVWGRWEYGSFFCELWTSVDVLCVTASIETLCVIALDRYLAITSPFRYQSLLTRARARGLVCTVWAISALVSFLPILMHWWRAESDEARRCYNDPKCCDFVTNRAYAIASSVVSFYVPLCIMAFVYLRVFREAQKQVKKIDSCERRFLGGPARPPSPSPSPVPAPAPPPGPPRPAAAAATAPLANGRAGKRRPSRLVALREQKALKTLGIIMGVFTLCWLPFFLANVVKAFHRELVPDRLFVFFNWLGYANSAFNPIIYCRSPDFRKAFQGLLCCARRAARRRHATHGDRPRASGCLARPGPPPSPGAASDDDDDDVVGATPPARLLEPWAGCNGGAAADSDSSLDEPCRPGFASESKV
Chain of D(1A) dopamine receptor (Homo sapiens) (P21728 whole entry): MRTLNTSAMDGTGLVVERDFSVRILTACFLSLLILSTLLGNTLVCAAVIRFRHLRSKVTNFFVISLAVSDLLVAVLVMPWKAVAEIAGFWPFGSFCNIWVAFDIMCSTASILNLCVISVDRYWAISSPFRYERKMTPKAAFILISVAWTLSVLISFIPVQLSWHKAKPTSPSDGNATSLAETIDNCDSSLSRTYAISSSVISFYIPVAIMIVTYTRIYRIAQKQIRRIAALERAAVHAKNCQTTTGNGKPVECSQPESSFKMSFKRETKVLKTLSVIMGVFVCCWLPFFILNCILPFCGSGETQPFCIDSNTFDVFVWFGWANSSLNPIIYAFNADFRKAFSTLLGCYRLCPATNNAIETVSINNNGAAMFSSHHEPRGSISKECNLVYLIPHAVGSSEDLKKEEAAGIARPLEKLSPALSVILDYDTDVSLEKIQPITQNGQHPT
Chain of D(2) dopamine receptor (Homo sapiens) (P14416 whole entry): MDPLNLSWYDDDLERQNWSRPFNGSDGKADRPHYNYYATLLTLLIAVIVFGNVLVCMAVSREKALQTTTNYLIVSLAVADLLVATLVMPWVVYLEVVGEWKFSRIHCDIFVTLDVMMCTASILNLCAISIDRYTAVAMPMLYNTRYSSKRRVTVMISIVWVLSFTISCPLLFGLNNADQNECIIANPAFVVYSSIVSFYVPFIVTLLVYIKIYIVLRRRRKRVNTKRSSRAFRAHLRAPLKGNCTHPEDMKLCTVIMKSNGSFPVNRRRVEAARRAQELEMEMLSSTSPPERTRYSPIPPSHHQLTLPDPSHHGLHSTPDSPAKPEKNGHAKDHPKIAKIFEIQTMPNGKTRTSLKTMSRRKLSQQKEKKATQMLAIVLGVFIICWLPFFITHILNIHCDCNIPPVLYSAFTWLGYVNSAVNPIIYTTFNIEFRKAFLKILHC
Chain of Neuromedin-K receptor (Homo sapiens) (P29371 whole entry): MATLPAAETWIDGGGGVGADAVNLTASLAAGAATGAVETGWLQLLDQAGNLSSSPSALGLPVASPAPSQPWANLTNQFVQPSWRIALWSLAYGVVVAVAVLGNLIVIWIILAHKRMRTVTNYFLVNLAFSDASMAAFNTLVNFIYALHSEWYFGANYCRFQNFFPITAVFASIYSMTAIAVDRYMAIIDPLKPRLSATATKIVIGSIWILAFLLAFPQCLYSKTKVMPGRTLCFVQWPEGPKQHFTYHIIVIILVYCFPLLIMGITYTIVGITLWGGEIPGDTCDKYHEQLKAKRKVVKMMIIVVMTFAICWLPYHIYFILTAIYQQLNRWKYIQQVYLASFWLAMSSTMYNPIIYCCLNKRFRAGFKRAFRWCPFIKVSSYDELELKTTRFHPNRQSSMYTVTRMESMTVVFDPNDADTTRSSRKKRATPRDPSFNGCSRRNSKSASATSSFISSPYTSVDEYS
Chain of 5-hydroxytryptamine receptor 7 (Homo sapiens) (P34969 whole entry): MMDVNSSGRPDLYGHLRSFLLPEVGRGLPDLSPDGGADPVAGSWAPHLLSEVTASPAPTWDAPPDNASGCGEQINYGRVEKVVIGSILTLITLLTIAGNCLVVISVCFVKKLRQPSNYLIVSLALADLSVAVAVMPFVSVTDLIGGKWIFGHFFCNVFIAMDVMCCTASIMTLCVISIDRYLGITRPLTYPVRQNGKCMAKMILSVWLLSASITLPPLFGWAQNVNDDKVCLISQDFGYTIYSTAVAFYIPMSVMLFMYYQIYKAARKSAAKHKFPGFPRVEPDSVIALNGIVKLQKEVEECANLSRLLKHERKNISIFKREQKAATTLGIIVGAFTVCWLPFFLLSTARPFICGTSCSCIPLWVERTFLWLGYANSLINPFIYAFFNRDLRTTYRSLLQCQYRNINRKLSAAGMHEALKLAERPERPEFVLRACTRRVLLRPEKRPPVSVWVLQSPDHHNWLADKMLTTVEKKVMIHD
Chain of Prostacyclin receptor (Homo sapiens) (P43119 whole entry): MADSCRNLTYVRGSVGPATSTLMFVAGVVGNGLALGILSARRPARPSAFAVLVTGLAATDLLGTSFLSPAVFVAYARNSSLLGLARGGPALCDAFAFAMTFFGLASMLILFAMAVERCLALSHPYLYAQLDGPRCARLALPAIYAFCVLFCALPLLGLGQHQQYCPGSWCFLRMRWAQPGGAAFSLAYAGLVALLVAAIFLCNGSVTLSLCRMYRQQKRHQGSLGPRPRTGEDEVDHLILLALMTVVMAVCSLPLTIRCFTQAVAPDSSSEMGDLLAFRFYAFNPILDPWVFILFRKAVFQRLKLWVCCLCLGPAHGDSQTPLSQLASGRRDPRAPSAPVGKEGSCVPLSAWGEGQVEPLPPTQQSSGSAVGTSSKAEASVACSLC
Chain of Neurotensin receptor type 1 (Homo sapiens) (P30989 whole entry): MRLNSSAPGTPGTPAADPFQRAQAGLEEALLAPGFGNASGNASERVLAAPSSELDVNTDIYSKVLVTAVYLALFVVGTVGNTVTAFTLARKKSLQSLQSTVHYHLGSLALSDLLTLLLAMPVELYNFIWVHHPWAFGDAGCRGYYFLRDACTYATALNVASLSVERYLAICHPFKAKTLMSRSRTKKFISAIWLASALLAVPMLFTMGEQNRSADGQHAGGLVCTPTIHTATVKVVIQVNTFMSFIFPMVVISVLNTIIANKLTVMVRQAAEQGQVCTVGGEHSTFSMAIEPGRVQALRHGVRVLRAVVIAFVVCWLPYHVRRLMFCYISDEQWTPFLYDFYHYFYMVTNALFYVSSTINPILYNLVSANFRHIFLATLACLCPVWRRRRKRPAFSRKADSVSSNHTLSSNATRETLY
Chain of Melatonin receptor type 1A (Homo sapiens) (P48039 whole entry): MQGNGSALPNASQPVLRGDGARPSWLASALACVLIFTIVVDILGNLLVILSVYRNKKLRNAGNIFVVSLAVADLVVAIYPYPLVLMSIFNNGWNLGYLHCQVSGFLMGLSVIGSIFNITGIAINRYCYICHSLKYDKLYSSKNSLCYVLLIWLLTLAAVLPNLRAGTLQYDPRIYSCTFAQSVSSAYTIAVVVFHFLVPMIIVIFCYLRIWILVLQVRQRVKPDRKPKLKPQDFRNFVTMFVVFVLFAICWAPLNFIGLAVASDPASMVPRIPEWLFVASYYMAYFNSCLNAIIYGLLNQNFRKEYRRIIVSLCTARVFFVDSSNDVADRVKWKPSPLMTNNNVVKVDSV

Cc1cccc(C)c1OCCOCCN[C@@H](C)CO
inhibition [1]: 11.1%
inhibition [2]: 24.6%
inhibition [3]: 16.2%
inhibition [4]: 14.7%
inhibition [5]: 15%
inhibition [6]: -7.5%
inhibition [7]: -6%
Activity (Rattus norvegicus): inactive

Cc1cccc(C)c1OCCOCCN[C@H](C)CO.Cl
Kp at 4 h [8]: 1.94
Activity (Mus musculus [9]): Toxic
AUC (Mus musculus [10]): 1030 ng·h/mL
bioavailability [11]: 6.78%
Kp at 5 min [12]: 1.13
half-life [13]: 51.5 min
Activity (Vibrio harveyi): 18
MRT [14]: 85.2 min
Kp at 0.5 h [15]: 4.25
Kp at 1 h [16]: 3.58
bioavailability [17]: 2.98%
ED50 (Mus musculus [18]): > 45 mg/kg
Tmax [19]: 15 min
Kp at 0.5 h [20]: 2.12
C0 (Mus musculus [21]): 2200 ng/mL
t1/2 (Mus musculus [22]): 29.1 min
Kp at […] [23]: 2.67

Cc1cccc(C)c1OCCOCCN[C@H](C)CO
inhibition [1]: 4.8%
inhibition [2]: 24.5%
inhibition [3]: 12.4%
inhibition [4]: 12%
inhibition [24]: -4.2%
Activity (Mus musculus [25]): inactive
inhibition [5]: 8%
inhibition [26]: -5.1%
